Assay results taken from ChEMBL document CHEMBL3108696, “Structure-activity relationships of chromone derivatives toward the mechanism of interaction with and inhibition of breast cancer resistance protein ABCG2” (J Med Chem, 2013).

Key:
[1] = target: T1, Broad substrate specificity ATP-binding cassette transporter ABCG2 (Homo sapiens, UniProt Q9UNQ0); experiment: Binding affinity to ABCG2 (unknown origin) expressed in HEK293 cells assessed as modulation of 5D3 binding at 2 uM after 45 mins by flow cytometric analysis relative to Ko143; assay type: cell-based; conditions: hek293, 0.75 h
T1 sequence (Q9UNQ0 whole entry): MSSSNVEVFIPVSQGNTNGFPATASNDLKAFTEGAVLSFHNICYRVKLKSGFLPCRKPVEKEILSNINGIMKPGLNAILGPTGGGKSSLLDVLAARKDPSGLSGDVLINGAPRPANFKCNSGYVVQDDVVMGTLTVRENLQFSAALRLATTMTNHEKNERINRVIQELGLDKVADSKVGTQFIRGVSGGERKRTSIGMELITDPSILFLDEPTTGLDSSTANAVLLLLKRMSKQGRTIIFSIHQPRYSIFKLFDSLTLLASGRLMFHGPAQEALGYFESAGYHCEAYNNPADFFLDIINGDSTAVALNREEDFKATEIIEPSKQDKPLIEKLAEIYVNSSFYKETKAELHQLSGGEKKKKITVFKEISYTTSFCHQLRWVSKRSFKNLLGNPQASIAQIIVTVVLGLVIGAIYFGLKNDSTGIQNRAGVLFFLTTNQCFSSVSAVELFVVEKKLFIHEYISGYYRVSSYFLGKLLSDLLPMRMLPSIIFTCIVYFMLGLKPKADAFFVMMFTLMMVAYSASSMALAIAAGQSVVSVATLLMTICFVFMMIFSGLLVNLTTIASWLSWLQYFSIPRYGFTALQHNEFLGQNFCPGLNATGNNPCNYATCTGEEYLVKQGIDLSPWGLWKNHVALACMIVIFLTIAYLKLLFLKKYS
How it was run: (§1)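 5D3 shift assay on ABCG2-transfected HEK293 cells (0.5 × 10^6 cells/tube) in PBS with 0.5% BSA. Compound at 2 or 5 μM plus 5D3 anti-ABCG2 antibody or isotype control (1 μg/mL), 45 min at 37 °C. Anti-mouse Alexa Fluor 488 secondary (3 μg/mL), 30 min at 37 °C. Binding read by flow cytometry, expressed relative to 2 μM Ko143 (100%). Mean ± SD of ≥3 independent experiments.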

[2] = target: T1, Broad substrate specificity ATP-binding cassette transporter ABCG2; experiment: Inhibition of ABCG2-mediated mitoxantrone efflux in mitoxantrone-selected human H460 cells after 30 mins by flow cytometric analysis; assay type: cell-based
ABCG2 [3] = target: T2, ABCG2 (Homo sapiens, UniProt Q9UNQ0); experiment: Inhibition of ABCG2-mediated mitoxantrone efflux in mitoxantrone-selected human H460 cells at 5 to 10 uM after 30 mins by flow cytometric analysis relative to control; assay type: cell-based; conditions: probe mitoxantrone, read-out: Imax
T2 sequence (Q9UNQ0 whole entry): T1 sequence (Q9UNQ0 whole entry)

ABCG2 [4] = target: T2, ABCG2; experiment: Inhibition of ABCG2 (unknown origin)-mediated mitoxantrone efflux expressed in HEK293 cells at 5 to 10 uM after 30 mins by flow cytometric analysis relative to control; assay type: cell-based; conditions: HEK293 cells expressing ABCG2, probe mitoxantrone, read-out: Imax
[5] = target: T1, Broad substrate specificity ATP-binding cassette transporter ABCG2; experiment: Inhibition of ABCG2 (unknown origin)-mediated mitoxantrone efflux expressed in HEK293 cells after 30 mins by flow cytometric analysis; assay type: cell-based
[6] = target: T1, Broad substrate specificity ATP-binding cassette transporter ABCG2; experiment: Binding affinity to ABCG2 (unknown origin) expressed in HEK293 cells assessed as modulation of 5D3 binding at 5 uM after 45 mins by flow cytometric analysis relative to Ko143; assay type: cell-based; conditions: hek293, 0.75 h; how it was run: as §1
[7] = target: T1, Broad substrate specificity ATP-binding cassette transporter ABCG2; experiment: Inhibition of human ABCG2 expressed in Sf9 insect cell membranes assessed as inhibition of quercetin-stimulated ATPase activity after 30 mins by colorimetric analysis in presence of sodium orthovanadate; conditions: for inhibition (INH): human, sf9, 0.5 h
How it was run: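 Quercetin (2 μM)-stimulated vanadate-sensitive ATPase assay on cholesterol-loaded ABCG2 Sf9 membranes (10 μg/sample) in Tris/NaCl buffer, pH 8.0. Compound at 0.01, 0.03, 0.5 and 2 μM. ATP-Mg 3.9 mM, 30 min at 37 °C. Released phosphate read colorimetrically at 880 nm. IC50 estimated as 50% inhibition of initial activity; three independent experiments.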

[8] = target: T1, Broad substrate specificity ATP-binding cassette transporter ABCG2; experiment: Inhibition of human ABCG2 ATPase activity expressed in Sf9 insect cell membranes at 2 uM after 30 mins by colorimetric analysis relative to basal control in presence of sodium orthovanadate; conditions: sf9, 0.5 h
How it was run: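 Basal vanadate-sensitive ATPase assay on cholesterol-loaded membranes from human ABCG2-expressing Sf9 cells (0.5 mg/mL; 10 μg/sample). Buffer: 50 mM Tris-HCl, 50 mM NaCl, pH 8.0, with azide, ouabain, DTT and EGTA, ± 0.33 mM orthovanadate. Compound at 2 μM, or substrates nilotinib 0.1 μM, quercetin 2 μM, prazosin 20 μM. ATP-Mg 3.9 mM, 30 min at 37 °C. Phosphate read by molybdate/ascorbate at 880 nm.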

[9] = target: T1, Broad substrate specificity ATP-binding cassette transporter ABCG2; experiment: Inhibition of ABCG2 (unknown origin)-mediated BODIPY-prazosin efflux expressed in HEK293 cells at 1 to 5 uM after 30 mins by flow cytometric analysis; assay type: cell-based; conditions: hek293, 0.5 h
How it was run: (§2)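 Cells seeded at 1.5 × 10^5 cells/well and grown 48 h were exposed to BODIPY-prazosin (0.2 μM) or pheophorbide A (2 μM) for 30 min at 37 °C with or without compound. After washing and trypsinization, intracellular fluorescence was read by flow cytometry (FL4, ≥10 000 events). Percent inhibition = (C−M)/(Cev−M)×100, where Cev is from ABCG2-negative control cells.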

[10] = target: ATP-dependent translocase ABCB1 (Homo sapiens, UniProt P08183); experiment: Inhibition of ABCB1 (unknown origin)-mediated rhodamine 123 efflux expressed in mouse NIH/3T3 cells at 5 uM after 30 mins by flow cytometric analysis; assay type: cell-based; conditions: nih/3t3, 0.5 h
[11] = target: Multidrug resistance-associated protein 1 (Homo sapiens, UniProt P33527); experiment: Inhibition of ABCC1 (unknown origin)-mediated calcein-AM efflux expressed in HEK293 cells at 5 uM after 30 mins by flow cytometric analysis; assay type: cell-based; conditions: hek293, 0.5 h
ABCG2 [12] = target: T2, ABCG2; experiment: Inhibition of ABCG2 (unknown origin)-mediated pheophorbide A efflux expressed in HEK293 cells at 1 to 5 uM after 30 mins by flow cytometric analysis relative to control; assay type: cell-based; conditions: HEK293 cells expressing ABCG2, probe pheophorbide A, read-out: Imax; how it was run: as §2

Chain of Multidrug resistance-associated protein 1 (P33527 whole entry): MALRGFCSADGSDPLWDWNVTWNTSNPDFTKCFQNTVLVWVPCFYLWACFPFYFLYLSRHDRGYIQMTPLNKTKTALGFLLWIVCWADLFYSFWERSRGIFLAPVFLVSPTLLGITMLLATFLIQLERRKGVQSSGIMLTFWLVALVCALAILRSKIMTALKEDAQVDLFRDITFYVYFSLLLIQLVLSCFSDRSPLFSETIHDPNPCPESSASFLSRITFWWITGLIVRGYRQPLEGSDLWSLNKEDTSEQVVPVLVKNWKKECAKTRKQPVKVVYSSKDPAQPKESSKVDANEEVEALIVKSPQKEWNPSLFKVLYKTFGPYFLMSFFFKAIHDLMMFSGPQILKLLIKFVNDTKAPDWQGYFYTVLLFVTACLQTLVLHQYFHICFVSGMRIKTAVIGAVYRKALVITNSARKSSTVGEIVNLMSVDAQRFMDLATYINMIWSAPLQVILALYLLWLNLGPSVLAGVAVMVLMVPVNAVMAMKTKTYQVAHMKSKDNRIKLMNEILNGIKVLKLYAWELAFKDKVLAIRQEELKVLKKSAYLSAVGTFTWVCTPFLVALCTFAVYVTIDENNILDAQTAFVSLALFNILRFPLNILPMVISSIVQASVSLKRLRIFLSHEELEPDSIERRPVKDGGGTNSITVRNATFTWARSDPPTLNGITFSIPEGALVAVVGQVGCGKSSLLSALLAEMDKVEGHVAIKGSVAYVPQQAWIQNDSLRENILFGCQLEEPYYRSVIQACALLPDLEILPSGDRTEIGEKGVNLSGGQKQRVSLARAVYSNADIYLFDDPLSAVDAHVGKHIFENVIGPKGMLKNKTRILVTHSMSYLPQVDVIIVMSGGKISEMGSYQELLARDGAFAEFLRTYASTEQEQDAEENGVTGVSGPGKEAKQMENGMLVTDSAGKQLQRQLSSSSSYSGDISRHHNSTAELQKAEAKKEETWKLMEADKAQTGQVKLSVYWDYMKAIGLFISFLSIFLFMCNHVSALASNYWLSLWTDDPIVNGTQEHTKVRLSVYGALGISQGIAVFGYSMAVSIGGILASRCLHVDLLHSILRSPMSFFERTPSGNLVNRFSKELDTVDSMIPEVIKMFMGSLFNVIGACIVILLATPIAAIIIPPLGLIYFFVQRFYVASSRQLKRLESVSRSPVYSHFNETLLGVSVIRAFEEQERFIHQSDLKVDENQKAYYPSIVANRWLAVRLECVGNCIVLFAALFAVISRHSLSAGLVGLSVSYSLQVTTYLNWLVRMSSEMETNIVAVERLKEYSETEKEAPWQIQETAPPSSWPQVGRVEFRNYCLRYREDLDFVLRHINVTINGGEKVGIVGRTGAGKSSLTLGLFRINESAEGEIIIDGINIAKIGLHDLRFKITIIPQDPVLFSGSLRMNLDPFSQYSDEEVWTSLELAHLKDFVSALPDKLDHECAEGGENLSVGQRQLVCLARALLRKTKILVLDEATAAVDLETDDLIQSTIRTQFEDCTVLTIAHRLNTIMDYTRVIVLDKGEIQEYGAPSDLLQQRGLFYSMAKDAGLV
Chain of ATP-dependent translocase ABCB1 (P08183 whole entry): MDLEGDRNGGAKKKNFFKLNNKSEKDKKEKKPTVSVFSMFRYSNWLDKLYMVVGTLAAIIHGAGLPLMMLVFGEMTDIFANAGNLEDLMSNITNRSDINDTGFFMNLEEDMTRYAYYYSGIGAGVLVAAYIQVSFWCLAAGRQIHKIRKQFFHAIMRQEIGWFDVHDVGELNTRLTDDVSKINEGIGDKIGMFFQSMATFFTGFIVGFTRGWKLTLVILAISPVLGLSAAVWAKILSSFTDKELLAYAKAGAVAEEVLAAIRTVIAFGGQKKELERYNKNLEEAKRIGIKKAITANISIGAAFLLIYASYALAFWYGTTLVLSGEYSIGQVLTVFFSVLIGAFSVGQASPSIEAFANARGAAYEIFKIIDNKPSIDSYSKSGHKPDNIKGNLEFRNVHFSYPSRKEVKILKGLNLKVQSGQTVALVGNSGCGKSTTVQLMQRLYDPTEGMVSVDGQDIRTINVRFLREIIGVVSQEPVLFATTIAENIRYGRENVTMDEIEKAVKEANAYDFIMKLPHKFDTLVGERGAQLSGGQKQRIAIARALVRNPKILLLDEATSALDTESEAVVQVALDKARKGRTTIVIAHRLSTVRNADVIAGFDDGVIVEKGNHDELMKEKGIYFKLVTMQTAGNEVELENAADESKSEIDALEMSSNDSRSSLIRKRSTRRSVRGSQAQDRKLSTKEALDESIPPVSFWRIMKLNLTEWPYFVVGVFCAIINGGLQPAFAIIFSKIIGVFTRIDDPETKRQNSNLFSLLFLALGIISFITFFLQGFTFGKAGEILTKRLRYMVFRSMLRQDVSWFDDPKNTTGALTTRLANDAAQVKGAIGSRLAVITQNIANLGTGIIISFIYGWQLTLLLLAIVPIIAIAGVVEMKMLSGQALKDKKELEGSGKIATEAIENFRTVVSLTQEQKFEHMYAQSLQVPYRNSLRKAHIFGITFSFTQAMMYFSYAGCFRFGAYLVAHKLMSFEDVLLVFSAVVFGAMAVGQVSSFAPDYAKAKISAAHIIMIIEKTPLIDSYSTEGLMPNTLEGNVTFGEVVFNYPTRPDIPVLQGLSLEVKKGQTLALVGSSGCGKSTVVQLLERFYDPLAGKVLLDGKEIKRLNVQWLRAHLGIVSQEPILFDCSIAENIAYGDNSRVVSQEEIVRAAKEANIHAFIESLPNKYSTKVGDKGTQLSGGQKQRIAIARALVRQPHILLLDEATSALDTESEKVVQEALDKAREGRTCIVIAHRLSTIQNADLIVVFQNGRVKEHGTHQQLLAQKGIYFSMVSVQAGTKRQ

Row | Activity [1] [%] | Activity [6] [%] | IC50 [7] [nM] | inhibition (INH) [7] | inhibition (INH) [8] | inhibition (INH) [9] | inhibition (INH) [10] | inhibition (INH) [11] | Emax at 0.5 h (ABCG2 [12]) [%] | Compound | EC50 [2] [nM] | Emax at 0.5 h (ABCG2 [3]) [%] | Emax at 0.5 h (ABCG2 [4]) [%] | EC50 [5] [nM]
1 | 93.1 | 105.2 | 250 | Dose-dependent effect | Active | – | – | – | – | O=C(NCc1cn(CCc2c[nH]c3ccccc23)nn1)c1cc(=O)c2c(OCc3ccc(Br)cc3)cccc2o1 | 460 | 86 | 87 | 490
2 | 100.5 | 103.5 | 380 | Dose-dependent effect | Active | Active | Not Active | Not Active | 80 | COc1ccc2[nH]cc(CCNC(=O)c3cc(=O)c4c(OCc5ccc(Br)cc5)cccc4o3)c2c1 | 50 | 107 | 98 | 130
3 | 40.9 | 72.1 | > 2000 | Dose-dependent effect | Not Active | – | – | – | – | CN(CCc1cn(C)c2ccccc12)C(=O)c1cc(=O)c2cc(OCc3ccc(Br)cc3)ccc2o1 | 2150 | 61 | 50 | 2060
4 | 47.6 | 79.4 | > 2000 | Dose-dependent effect | Not Active | – | – | – | – | CN(CCc1c[nH]c2ccccc12)C(=O)c1cc(=O)c2cc(OCc3ccc(Br)cc3)ccc2o1 | 1670 | 50 | 54 | 2580
5 | 93.3 | 99.9 | 530 | Dose-dependent effect | Not Active | Active | Not Active | Not Active | 80 | COc1ccc2[nH]cc(CCNC(=O)c3cc(=O)c4cc(OCc5ccc(Br)cc5)ccc4o3)c2c1 | 100 | 109 | 108 | 290
6 | 82.3 | 102.5 | 820 | Dose-dependent effect | Active | – | – | – | – | COc1ccc2[nH]cc(CCN(C)Cc3cc(=O)c4c(OCc5ccc(Br)cc5)cccc4o3)c2c1 | 600 | 106 | 75 | 1130
7 | 82.8 | 97.4 | > 2000 | Dose-dependent effect | Active | Active | Not Active | Not Active | 80 | COc1ccc2[nH]cc(CCN(C)C(=O)c3cc(=O)c4c(OCc5ccc(Br)cc5)cccc4o3)c2c1 | 530 | 96 | 101 | 960
8 | 74.3 | 95.4 | 430 | Dose-dependent effect | Not Active | – | – | – | – | O=C(NCc1cn(Cc2ccccc2)nn1)c1cc(=O)c2c(OCc3ccc(Br)cc3)cccc2o1 | 500 | 76 | 78 | 1520
9 | 57.4 | 95.4 | > 2000 | Dose-dependent effect | Active | – | – | – | – | CN(CCc1c[nH]c2ccccc12)Cc1cc(=O)c2c(OCc3ccc(Br)cc3)cccc2o1.Cl | 1110 | 104 | 46 | 1770
10 | 78.7 | 91.8 | 930 | Dose-dependent effect | Not Active | – | – | – | – | O=C(NCc1cn(Cc2ccc(Br)cc2)nn1)c1cc(=O)c2c(OCc3ccc(Br)cc3)cccc2o1 | 710 | 76 | 95 | 570
